pKi: −log10 of the molar value. Values after ≈ are worked out from the molar mass of the structure shown.
Legend:
[1] = Inhibition of N-terminal 6x-His-tagged Klebsiella pneumoniae KPC2 (25 to 293 residues) assessed as reduction in nitrocefin hydrolysis by spectrophotometry
Summary of the method: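 Purified recombinant KPC-2 at 1 nM in 100 mM Tris-HCl pH 7.0 with 0.01% Triton X-100, 37 °C, reaction started by enzyme. IC50 from sigmoidal fit; Ki by Cheng-Prusoff using the nitrocefin Km. Run in duplicate, or once or in triplicate for some compounds.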

[2] = Inhibition of N-terminal 6x-His/Sumo-tagged NDM-1 (29 to 270 residues) (unknown origin) expressed in Escherichia coli BL21 (DE3) assessed as reduction in nitrocefin hydrolysis by spectrophotometry; design: species or system Bacteria; details: for pKi: read-out: Ki
Summary of the method: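 Metallo-enzyme assay in 50 mM HEPES pH 7.2 with 50 µM zinc sulfate, 0.01% Triton X-100 and 20 µg/mL BSA, 37 °C. NDM-1 was construct 1 with the His/SUMO tag cleaved, at 2 nM; VIM-2 had its His tag TEV-cleaved, at 0.5 nM.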

[3] = Inhibition of N-terminal 6x-His-tagged VIM-2 (unknown origin) expressed in Escherichia coli Rosetta 2 (DE3) assessed as reduction in nitrocefin hydrolysis by spectrophotometry; design: species or system Bacteria
Summary of the method: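 Metallo-enzyme assay in 50 mM HEPES pH 7.2 with 50 µM zinc sulfate, 0.01% Triton X-100 and 20 µg/mL BSA, 37 °C. NDM-1 was construct 1 with the His/SUMO tag cleaved, at 2 nM; VIM-2 had its His tag TEV-cleaved, at 0.5 nM. Nitrocefin hydrolysis read at 486 nm; IC50 from sigmoidal fit, Ki by Cheng-Prusoff; mostly duplicate.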

[4] = test system: Pseudomonas aeruginosa; assay: Inhibition of KPC2 in Pseudomonas aeruginosa 4135 assessed as potentiation of ceftazidime-induced antimicrobial activity by measuring ceftazidime MIC incubated for 18 to 20 hrs by CLSI based method (reference value: […] ug/ml)
[5] = test system: Pseudomonas aeruginosa; assay: Inhibition of NDM1 in Pseudomonas aeruginosa 4129 assessed as potentiation of ceftazidime-induced antimicrobial activity by measuring ceftazidime MIC incubated for 18 to 20 hrs by CLSI based method (reference value: 128 ug/ml)
Summary of the method: (§1)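 CLSI broth microdilution in MHBII. Standardized inoculum was a 0.5 McFarland suspension diluted to about 5×10^5 CFU per well. Ceftazidime was tested over 64–0.006 µg/mL, with avibactam fixed at 4 µg/mL as the positive control.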

[6] = test system: Pseudomonas aeruginosa; assay: Inhibition of NDM1 in efflux positive Pseudomonas aeruginosa 4177 assessed as potentiation of ceftazidime-induced antimicrobial activity by measuring ceftazidime MIC incubated for 18 to 20 hrs by CLSI based method (reference value: 128 ug/ml); summary of the method: as §1
[7] = biological target: Beta-lactamase VIM-2 (Pseudomonas aeruginosa) (UniProt Q9K2N0); assay: Inhibition of VIM-2 in efflux positive Pseudomonas aeruginosa 4402 assessed as potentiation of ceftazidime-induced antimicrobial activity by measuring ceftazidime MIC incubated for 18 to 20 hrs by CLSI based method (reference value: 32 ug/ml); summary of the method: as §1
[8] = test system: Klebsiella pneumoniae; assay: Antimicrobial activity against Klebsiella pneumoniae C2 expressing KPC2 assessed as inhibition of microbial growth incubated for 18 to 20 hrs in presence of imipenem by CLSI based method; assay type: functional
[9] = test system: Pseudomonas aeruginosa; assay: Antimicrobial activity against Pseudomonas aeruginosa 4135 expressing KPC2 assessed as inhibition of microbial growth incubated for 18 to 20 hrs in presence of imipenem by CLSI based method; assay type: functional
[10] = test system: Pseudomonas aeruginosa; assay: Antimicrobial activity against Pseudomonas aeruginosa 4129 expressing NDM1 assessed as inhibition of microbial growth incubated for 18 to 20 hrs in presence of imipenem by CLSI based method; assay type: functional
[11] = test system: Pseudomonas aeruginosa; assay: Antimicrobial activity against efflux positive Pseudomonas aeruginosa 4177 expressing NDM1 assessed as inhibition of microbial growth incubated for 18 to 20 hrs in presence of imipenem by CLSI based method; assay type: functional
[12] = test system: Pseudomonas aeruginosa; assay: Antimicrobial activity against Pseudomonas aeruginosa 4882 expressing VIM2 assessed as inhibition of microbial growth incubated for 18 to 20 hrs in presence of imipenem by CLSI based method; assay type: functional
[13] = test system: Pseudomonas aeruginosa; assay: Antimicrobial activity against efflux positive Pseudomonas aeruginosa 4402 expressing VIM2 assessed as inhibition of microbial growth incubated for 18 to 20 hrs in presence of imipenem by CLSI based method; assay type: functional
[14] = Cytotoxicity in HEK293T cells assessed as cell recovery rate at 100 ug/ml incubated for 48 hrs by MTT assay relative to control; assay type: cell-based, HEK-293T; details: human, read-out: Activity
Summary of the method: (§2)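 HEK293T cells grown in DMEM with 10% FBS and 1% penicillin/streptomycin. Compounds in DMSO were tested at 200–3.125 µg/mL, two-fold dilutions, for 48 h at 37 °C, 5% CO2. Viability by MTT, read at OD 570 nm; percent recovery calculated against solvent-only controls.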

[15] = Cytotoxicity in HEK293T cells assessed as cell recovery rate at 200 ug/ml incubated for 48 hrs by MTT assay relative to control; assay type: cell-based, HEK-293T; details: human, read-out: Activity; summary of the method: as §2
[16] = Half life in mouse liver microsomes; assay type: ADME, Microsome
[17] = Intrinsic clearance in mouse liver microsomes; assay type: ADME, Microsome
[18] = Kinetic solubility in pH 7.4 PBS; assay type: physicochemical; details: buffer
[19] = Apparent permeability from apical to basolateral side in MDCK-MDR1 cells; assay type: ADME, cell-based, Canis lupus familiaris; details: dog
[20] = Apparent permeability from basolateral to apical side in MDCK-MDR1 cells; assay type: ADME, cell-based, Canis lupus familiaris; details: dog
[21] = Permeability in MDCK-MDR1 cells assessed as drug recovery; assay type: ADME, cell-based, Canis lupus familiaris; details: dog
[22] = test system: Klebsiella pneumoniae; assay: Inhibition of KPC2 in Klebsiella pneumoniae C2 assessed as potentiation of imipenem-induced antimicrobial activity by measuring imipenem MIC incubated for 18 to 20 hrs by CLSI based method (reference value: 512 ug/ml)
[23] = biological target: Beta-lactamase VIM-2 (Pseudomonas aeruginosa) (UniProt Q9K2N0); assay: Inhibition of VIM-2 in Pseudomonas aeruginosa 4882 assessed as potentiation of imipenem-induced antimicrobial activity by measuring imipenem MIC incubated for 18 to 20 hrs by CLSI based method (reference value: 32 ug/ml)
[24] = test system: Escherichia coli; assay: Inhibition of NDM-1 in Escherichia coli 5980 assessed as potentiation of ceftazidime-induced antimicrobial activity by measuring ceftazidime MIC incubated for 18 to 20 hrs by CLSI based method
Summary of the method: (§3)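 CLSI broth microdilution in MHBII. Avibactam fixed at 4 µg/mL with ceftazidime at 64–0.006 µg/mL. Inoculum about 5×10^5 CFU per well, incubated at 35 °C for 18–20 h. Ceftazidime MIC read as absence of visible growth.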

[25] = test system: Klebsiella pneumoniae; assay: Inhibition of KPC2 in Klebsiella pneumoniae 4683 assessed as potentiation of ceftazidime-induced antimicrobial activity by measuring ceftazidime MIC incubated for 18 to 20 hrs by CLSI based method; summary of the method: as §3
[26] = biological target: Metallo-beta-lactamase type 2 (Klebsiella pneumoniae) (UniProt C7C422); assay: Inhibition of NDM-1 in Klebsiella pneumoniae 5979 assessed as potentiation of ceftazidime-induced antimicrobial activity by measuring ceftazidime MIC incubated for 18 to 20 hrs by CLSI based method; summary of the method: as §3
[27] = test system: Enterobacter cloacae; assay: Inhibition of NDM-1 in Enterobacter cloacae 5981 assessed as potentiation of ceftazidime-induced antimicrobial activity by measuring ceftazidime MIC incubated for 18 to 20 hrs by CLSI based method; summary of the method: as §3
[28] = biological target: Beta-lactamase VIM-2 (Pseudomonas aeruginosa) (UniProt Q9K2N0); assay: Inhibition of VIM-2 in Pseudomonas aeruginosa 4698 assessed as potentiation of ceftazidime-induced antimicrobial activity by measuring ceftazidime MIC incubated for 18 to 20 hrs by CLSI based method; summary of the method: as §3
[29] = test system: Escherichia coli; assay: Antimicrobial activity against Escherichia coli 5980 expressing NDM1 assessed as inhibition of microbial growth incubated for 18 to 20 hrs by CLSI based method; assay type: organism-based
Summary of the method: (§4)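 CLSI broth microdilution in MHBII. Compound tested alone in serial two-fold dilutions, 128–0.12 µg/mL. Inoculum was set to 0.5 McFarland and diluted to about 5×10^5 CFU per well. Plates incubated at 35 °C for 18–20 h. MIC read as the lowest concentration with no visible growth; an un-inoculated plate served as solubility control.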

[30] = test system: Klebsiella pneumoniae; assay: Antimicrobial activity against Klebsiella pneumoniae 4683 expressing KPC2 assessed as inhibition of microbial growth incubated for 18 to 20 hrs by CLSI based method; assay type: organism-based; summary of the method: as §4
[31] = test system: Klebsiella pneumoniae; assay: Antimicrobial activity against Klebsiella pneumoniae 5979 expressing NDM1 assessed as inhibition of microbial growth incubated for 18 to 20 hrs by CLSI based method; assay type: organism-based; summary of the method: as §4
[32] = test system: Enterobacter cloacae; assay: Antimicrobial activity against Enterobacter cloacae 5981 expressing NDM1 assessed as inhibition of microbial growth incubated for 18 to 20 hrs by CLSI based method; assay type: functional; summary of the method: as §4
[33] = test system: Pseudomonas aeruginosa; assay: Antimicrobial activity against Pseudomonas aeruginosa 4698 expressing VIM2 assessed as inhibition of microbial growth incubated for 18 to 20 hrs by CLSI based method; assay type: organism-based; summary of the method: as §4
[34] = test system: Escherichia coli; assay: Inhibition of NDM-1 in Escherichia coli 5980 assessed as potentiation of imipenem-induced antimicrobial activity by measuring imipenem MIC incubated for 18 to 20 hrs by CLSI based method (reference value: 8 ug/ml)
Summary of the method: (§5)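 CLSI broth microdilution in MHBII. […] Inoculum about 5×10^5 CFU per well, incubated at 35 °C for 18–20 h. Imipenem MIC read as absence of visible growth.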

[35] = biological target: Metallo-beta-lactamase type 2 (Klebsiella pneumoniae) (UniProt C7C422); assay: Inhibition of NDM-1 in Klebsiella pneumoniae 5979 assessed as potentiation of imipenem-induced antimicrobial activity by measuring imipenem MIC incubated for 18 to 20 hrs by CLSI based method (reference value: <[…] ug/ml)
[36] = test system: Enterobacter cloacae; assay: Inhibition of NDM-1 in Enterobacter cloacae 5981 assessed as potentiation of imipenem-induced antimicrobial activity by measuring imipenem MIC incubated for 18 to 20 hrs by CLSI based method (reference value: 2 ug/ml); summary of the method: as §5
[37] = test system: Klebsiella pneumoniae; details: 4683
[38] = biological target: Beta-lactamase VIM-2 (Pseudomonas aeruginosa) (UniProt Q9K2N0); details: 4698

Sequence of Metallo-beta-lactamase type 2 (Klebsiella pneumoniae) (C7C422 whole entry): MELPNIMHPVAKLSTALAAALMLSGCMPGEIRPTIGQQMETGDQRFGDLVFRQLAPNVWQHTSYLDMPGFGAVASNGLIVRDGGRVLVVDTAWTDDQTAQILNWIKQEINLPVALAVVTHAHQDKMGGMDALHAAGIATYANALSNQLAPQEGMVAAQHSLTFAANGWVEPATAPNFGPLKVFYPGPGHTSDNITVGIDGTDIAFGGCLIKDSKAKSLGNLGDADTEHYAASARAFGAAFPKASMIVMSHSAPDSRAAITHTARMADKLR

O=c1cc(CP(=O)(O)O)c2c(Br)cc(Br)cc2[nH]1
pKi [1]: 7.70
pKi [2]: 4.50
pKi [3]: 6.50
MIC [4]: 2 µg/mL
MIC [5]: 8 µg/mL
MIC [6]: 32 µg/mL
MIC [7]: 4 µg/mL
MIC [8]: 16 to 128 µg/mL
MIC [9]: 128 µg/mL
MIC [10]: 128 µg/mL
MIC [11]: 128 µg/mL
MIC [12]: 128 µg/mL
MIC [13]: 128 µg/mL
viability at 48 h, 100 ug/ml [14]: 88%
viability at 48 h, 200 ug/ml [15]: 70%
t1/2 [16]: > 2 h
CLH [17]: < 11.6 µL/min/mg
Kinetic_solubility [18]: 241 µM
Papp [19]: < 0.7 ×10⁻⁶ cm/s
Papp [20]: < 0.2 ×10⁻⁶ cm/s
Drug recovery [21]: 91%
MIC [22]: 4 to 16 µg/mL
MIC [23]: 2 µg/mL

NC(=O)[C@@H]1CC[C@@H]2CN1C(=O)N2OS(=O)(=O)O
MIC [24]: 4 µg/mL
MIC [25]: 4 µg/mL
MIC [26]: 4 µg/mL
MIC [27]: 4 µg/mL
MIC [28]: 4 µg/mL

Cc1cc(C)c2c(CP(=O)(O)O)cc(=O)[nH]c2c1
pKi [1]: 5.66
pKi [2]: 4.25
pKi [3]: 5.47
MIC [29]: > 128 µg/mL
MIC [30]: > 128 µg/mL
MIC [31]: > 128 µg/mL
MIC [32]: > 128 µg/mL
MIC [33]: > 128 µg/mL
MIC [34]: 2 µg/mL
MIC [35]: 64 µg/mL
MIC [36]: 2 µg/mL
Kinetic_solubility [18]: 193 µM
MIC [37]: 1 µg/mL (≈ 3.74 µM)
MIC [38]: > 64 µg/mL

O=P(O)(O)Cc1ccnc2ccccc12
pKi [1]: 3.49
Ki [2]: Not Active
pKi [3]: 4.52

Cc1cc2oc(=O)cc(CP(=O)(O)O)c2cc1C
pKi [2]: 4.35
pKi [3]: 5.68

Cc1cc(C)c2c(CP(=O)(O)O)cc(=O)oc2c1
pKi [2]: 4.47
pKi [3]: 6.09

COc1ccc2c(CP(=O)(O)O)cc(=O)oc2c1
pKi [2]: 3.91
pKi [3]: 5.68

O=c1cc(CP(=O)(O)O)c2ccccc2[nH]1
pKi [2]: 3.72
pKi [3]: 5.19
MIC [29]: > 128 µg/mL
MIC [30]: > 128 µg/mL
MIC [31]: > 128 µg/mL
MIC [32]: > 128 µg/mL
MIC [33]: > 128 µg/mL
MIC [34]: 2 µg/mL
MIC [35]: 32 µg/mL
MIC [36]: 2 µg/mL
MIC [38]: > 64 µg/mL
